Results taken from ChEMBL document CHEMBL1125826, “Synthesis and biological activity of 5-amino- and 5-hydroxyquinolones, and the overwhelming influence of the remote N1-substituent in determining the structure-activity relationship” (1991).
Values after ≈ are worked out from the molar mass of the structure shown.

Legend:
Type in all cases: functional
[1] = biological target: T1, DNA gyrase (Escherichia coli) (UniProt P0AES6+P0AES4); assay: Minimum inhibitory concentration against Escherichia coli DNA-gyrase in supercoiling assay
[2] = system: Enterobacter cloacae; assay: Antibacterial activity was determined against gram negative organism, Enterobacter cloacae MA2646; settings: Enterobacter cloacae; read-out: MIC
[3] = system: Escherichia coli; assay: Antibacterial activity was determined against gram negative organism, Escherichia coli vogel; settings: Escherichia coli; read-out: MIC
Outline: (§1)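 MIC (µg/mL) by standard microtitration against a panel of 10 Gram-positive and Gram-negative organisms; values averaged from multiple experiments.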

[4] = system: Escherichia coli; assay: The in vivo potency was determined in female charles river CD-1 mice infected with Escherichia coli after peroral administration; settings: Escherichia coli, po; read-out: PD50
Outline: (§2)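 Acute lethal systemic infection in female CD-1 mice, 16 mice per route; single dose given orally by gavage at the time of challenge; median protective dose (PD50, mg/kg) determined.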

[5] = system: Escherichia coli; assay: The in vivo potency was determined in female charles river CD-1 mice infected with Escherichia coli after sc administration; settings: Escherichia coli, sc; read-out: PD50
Outline: (§3)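 Acute lethal systemic infection in female CD-1 mice, 16 mice per route; single subcutaneous dose given at the time of challenge; median protective dose (PD50, mg/kg) determined.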

[6] = system: Bacteria; assay: (§4) MIC ratio measured as the mean MICs of gram-negative bacteria
Outline: (§5)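 Geometric mean of the microtitration MICs (µg/mL) over the Gram-negative organisms, and separately over the Gram-positive organisms, of the 10-strain panel; individual MICs averaged from multiple experiments.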

[7] = system: Bacteria; assay: (§6) MIC ratio measured as the mean MICs of gram-positive bacteria; outline: as §5
[8] = system: Klebsiella pneumoniae; assay: Antibacterial activity was determined against gram negative organism, Klebsiella pneumoniae MGH-2; settings: Klebsiella pneumoniae; read-out: MIC; outline: as §1
[9] = system: Streptococcus pneumoniae; assay: The in vivo potency was determined in female charles river CD-1 mice infected with Streptococcus pneumoniae after peroral administration; settings: Streptococcus pneumoniae, po; read-out: PD50; outline: as §2
[10] = system: Streptococcus pneumoniae; assay: The in vivo potency was determined in female charles river CD-1 mice infected with Streptococcus pneumoniae after sc administration; settings: Streptococcus pneumoniae, sc; read-out: PD50; outline: as §3
[11] = system: Streptococcus pyogenes; assay: The in vivo potency was determined in female charles river CD-1 mice infected with Streptococcus pyogenes after peroral administration; settings: Streptococcus pyogenes, po; read-out: PD50; outline: as §2
[12] = system: Streptococcus pyogenes; assay: The in vivo potency was determined in female charles river CD-1 mice infected with Streptococcus pyogenes after sc administration; settings: Streptococcus pyogenes, sc; read-out: PD50; outline: as §3
[13] = system: Pseudomonas aeruginosa; assay: Antibacterial activity was determined against gram negative organism, Pseudomonas aeruginosa UI-18; settings: Pseudomonas aeruginosa; read-out: MIC; outline: as §1
[14] = system: Bacteria; assay: Antibacterial activity was determined against gram negative organism, Providencia rettgeri. M1771; settings: Bacteria; read-out: MIC; outline: as §1
[15] = system: Staphylococcus aureus; assay: (§7) Antibacterial activity was determined against gram positive organism, Staphylococcus aureus H228; settings: Staphylococcus aureus; read-out: MIC; outline: as §1
[16] = system: Streptococcus pneumoniae; assay: (§8) Antibacterial activity was determined against gram positive organism, Streptococcus pneumoniae SV-1; settings: Streptococcus pneumoniae; read-out: MIC; outline: as §1
[17] = system: Enterococcus faecalis; assay: Antibacterial activity was determined against gram positive organism, Streptococcus faecalis MGH-2; settings: Enterococcus faecalis; read-out: MIC; outline: as §1
[18] = system: Staphylococcus aureus; assay: (§9) Antibacterial activity was determined against gram positive organism, Staphylococcus aureus UC76; outline: as §1
[19] = system: Streptococcus pyogenes; assay: Antibacterial activity was determined against gram positive organism, Streptococcus pyogenes C203; settings: Streptococcus pyogenes; read-out: MIC; outline: as §1
[20] = as §4; outline: as §5
[21] = system: Streptococcus pneumoniae; assay: as §8
Outline: (§10)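 Broth microtitration MIC against a panel of 10 Gram-positive and Gram-negative organisms; MIC in µg/mL, averaged over multiple experiments.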

[22] = system: Staphylococcus aureus; assay: as §7; outline: as §10
[23] = system: Staphylococcus aureus; assay: as §9; outline: as §10; remark: listed apart in the source
[24] = as §6; outline: as §5
[25] = system: Bacteria; assay: MIC ratio measured as the mean MICs of gram-positive values; outline: as §5
[26] = system: Bacteria; assay: MIC ratio measured as the mean MICs of gram-negative; outline: as §5
[27] = biological target: T1, DNA gyrase (Escherichia coli); assay: Minimum inhibitory concentration against Escherichia coli DNA-gyrase supercoiling assay
[28] = Staphylococcus aureus, read-out: MIC

Structure (SMILES)	MIC [1] [µg/mL]	MIC [2] [µg/mL]	MIC [3] [µg/mL]	ED50 [4] [mg/kg]	ED50 [5] [mg/kg]	Geometric mean MIC over Gram-negative bacteria (µg/mL) [6]	Geometric mean MIC over Gram-positive bacteria (µg/mL) [7]	MIC [8] [µg/mL]	ED50 [9] [mg/kg]	ED50 [10] [mg/kg]	ED50 [11] [mg/kg]	ED50 [12] [mg/kg]	MIC [13] [µg/mL]	MIC [14] [µg/mL]	MIC [15] [µg/mL]	MIC [16] [µg/mL]	MIC [17] [µg/mL]	MIC [18, 28] [µg/mL]	MIC [19] [µg/mL]	also measured
CC1CN(c2c(F)c(N)c3c(=O)c(C(=O)O)cn(C4CC4)c3c2F)CCN1 (stereo not given)	1 (≈ 2.64 µM)	0.013 (≈ 0.0344 µM)	0.013 (≈ 0.0344 µM)	0.5	0.2	0.038	0.066	0.025 (≈ 0.0661 µM)	20	15	20	18	0.4 (≈ 1.06 µM)	0.05 (≈ 0.132 µM)	0.05 (≈ 0.132 µM)	0.05 (≈ 0.132 µM)	0.1 (≈ 0.264 µM)	0.025 (≈ 0.0661 µM)	0.2 (≈ 0.529 µM)	
CCn1cc(C(=O)O)c(=O)c2cc(F)c(N3CCNCC3)cc21 [NORFLOXACIN]		0.1 (≈ 0.313 µM)	0.025 (≈ 0.0783 µM)					0.05 (≈ 0.157 µM)					0.2 (≈ 0.626 µM)	0.025 (≈ 0.0783 µM)			1.6 (≈ 5.01 µM)		0.8 (≈ 2.51 µM)	Ratio [20]: 0.057; MIC [21]: 1.6 µg/mL (≈ 5.01 µM); MIC [22]: 0.8 µg/mL (≈ 2.51 µM); MIC [23]: 0.05 µg/mL (≈ 0.157 µM); Ratio [24]: 0.61
CCNCC1CCN(c2c(F)cc3c(=O)c(C(=O)O)cn(C4CC4)c3c2F)C1 (stereo not given) [PD-117558]	0.25 (≈ 0.639 µM)	0.1 (≈ 0.255 µM)	0.05 (≈ 0.128 µM)	4	1	0.13	0.025	0.1 (≈ 0.255 µM)	2	0.5	5	2	0.4 (≈ 1.02 µM)	0.2 (≈ 0.511 µM)	0.05 (≈ 0.128 µM)	0.025 (≈ 0.0639 µM)	0.025 (≈ 0.0639 µM)	0.013 (≈ 0.0332 µM)	0.025 (≈ 0.0639 µM)	
Nc1c(F)c(N2CCC(N)C2)c(Cl)c2c1c(=O)c(C(=O)O)cn2C1CC1 (stereo not given)		0.025 (≈ 0.0657 µM)	0.025 (≈ 0.0657 µM)	6	1			0.05 (≈ 0.131 µM)					0.8 (≈ 2.1 µM)	0.1 (≈ 0.263 µM)	0.1 (≈ 0.263 µM)	0.1 (≈ 0.263 µM)	0.1 (≈ 0.263 µM)		0.1 (≈ 0.263 µM)	Ratio [20]: 0.076; MIC [18]: 0.025 µg/mL (≈ 0.0657 µM); Ratio [24]: 0.076
CC1CN(c2c(F)c(N)c3c(=O)c(C(=O)O)cn(C4CC4)c3c2Cl)CCN1 (stereo not given)	3.8 (≈ 9.62 µM)	0.05 (≈ 0.127 µM)	0.025 (≈ 0.0633 µM)	0.7	0.3	0.11	0.057	0.1 (≈ 0.253 µM)	12	9	6	4	0.8 (≈ 2.03 µM)	0.2 (≈ 0.507 µM)	0.05 (≈ 0.127 µM)	0.05 (≈ 0.127 µM)	0.1 (≈ 0.253 µM)	0.025 (≈ 0.0633 µM)	0.1 (≈ 0.253 µM)	
Nc1c(F)c(N2CCC(N)C2)c(F)c2c1c(=O)c(C(=O)O)cn2C1CC1 (stereo not given)	0.5 (≈ 1.37 µM)	0.006 (≈ 0.0165 µM)	0.006 (≈ 0.0165 µM)	2	1	0.016	0.029	0.013 (≈ 0.0357 µM)	28	8	20	9	0.1 (≈ 0.274 µM)	0.025 (≈ 0.0686 µM)	0.05 (≈ 0.137 µM)	0.025 (≈ 0.0686 µM)	0.05 (≈ 0.137 µM)	0.013 (≈ 0.0357 µM)	0.025 (≈ 0.0686 µM)	
NC1CCN(c2c(F)c(O)c3c(=O)c(C(=O)O)cn(C4CC4)c3c2F)C1 (stereo not given)	0.5 (≈ 1.37 µM)	0.013 (≈ 0.0356 µM)	0.013 (≈ 0.0356 µM)	2	0.5			0.025 (≈ 0.0684 µM)	107	18	90	11	0.2 (≈ 0.547 µM)	0.05 (≈ 0.137 µM)	0.1 (≈ 0.274 µM)	0.05 (≈ 0.137 µM)	0.1 (≈ 0.274 µM)	0.025 (≈ 0.0684 µM)	0.05 (≈ 0.137 µM)	Ratio [25]: 0.057; Ratio [26]: 0.034
CC1CN(c2c(F)c(N)c3c(=O)c(C(=O)O)cn(C4CC4)c3c2Cl)CC(C)N1 (stereo not given)		0.1 (≈ 0.245 µM)	0.05 (≈ 0.122 µM)	2	1			0.2 (≈ 0.489 µM)			10	8	1.6 (≈ 3.91 µM)	0.4 (≈ 0.978 µM)	0.1 (≈ 0.245 µM)	0.1 (≈ 0.245 µM)	0.4 (≈ 0.978 µM)	0.025 (≈ 0.0611 µM)	0.2 (≈ 0.489 µM)	Ratio [20]: 0.23; Ratio [24]: 0.11
NC1CCN(c2c(F)cc3c(=O)c(C(=O)O)cn(C4CC4)c3c2F)C1 (stereo not given)	0.1 (≈ 0.286 µM)	0.013 (≈ 0.0372 µM)	0.013 (≈ 0.0372 µM)	0.9	0.2	0.029	0.044	0.025 (≈ 0.0716 µM)	8	2	15	6	0.1 (≈ 0.286 µM)	0.05 (≈ 0.143 µM)	0.05 (≈ 0.143 µM)	0.05 (≈ 0.143 µM)	0.1 (≈ 0.286 µM)	0.013 (≈ 0.0372 µM)	0.05 (≈ 0.143 µM)	
O=C(O)c1cn(C2CC2)c2c(F)c(N3CCNCC3)c(F)cc2c1=O	0.5 (≈ 1.43 µM)	0.05 (≈ 0.143 µM)	0.05 (≈ 0.143 µM)	0.5	0.3	0.076	0.4	0.05 (≈ 0.143 µM)	33	9	59	29	0.2 (≈ 0.573 µM)	0.1 (≈ 0.286 µM)	0.4 (≈ 1.15 µM)	0.8 (≈ 2.29 µM)	0.4 (≈ 1.15 µM)	0.1 (≈ 0.286 µM)	0.8 (≈ 2.29 µM)	
C[C@@H]1CN(c2c(F)c(N)c3c(=O)c(C(=O)O)cn(C4CC4)c3c2F)C[C@H](C)N1 [SPARFLOXACIN]	2.5 (≈ 6.37 µM)	0.025 (≈ 0.0637 µM)	0.025 (≈ 0.0637 µM)	1	0.4	0.087	0.05	0.05 (≈ 0.127 µM)	17	17	14	13	0.8 (≈ 2.04 µM)	0.2 (≈ 0.51 µM)	0.05 (≈ 0.127 µM)	0.05 (≈ 0.127 µM)	0.1 (≈ 0.255 µM)	0.013 (≈ 0.0331 µM)	0.1 (≈ 0.255 µM)	
CCNCC1CCN(c2c(F)c(N)c3c(=O)c(C(=O)O)cn(C4CC4)c3c2F)C1 (stereo not given)	0.5 (≈ 1.23 µM)	0.05 (≈ 0.123 µM)	0.05 (≈ 0.123 µM)	16	2	0.075	0.0082	0.05 (≈ 0.123 µM)	5	3	16	5	0.2 (≈ 0.492 µM)	0.1 (≈ 0.246 µM)	0.013 (≈ 0.032 µM)	0.003 (≈ 0.00738 µM)	0.025 (≈ 0.0615 µM)	0.003 (≈ 0.00738 µM)	0.013 (≈ 0.032 µM)	
CC1CN(c2cc3c(c(N)c2F)c(=O)c(C(=O)O)cn3-c2ccc(F)cc2F)CCN1 (stereo not given)		0.2 (≈ 0.463 µM)	0.1 (≈ 0.231 µM)					0.2 (≈ 0.463 µM)					1.6 (≈ 3.7 µM)	0.4 (≈ 0.925 µM)			0.4 (≈ 0.925 µM)		0.4 (≈ 0.925 µM)	MIC [27]: 2.5 µg/mL (≈ 5.78 µM); Ratio [20]: 0.3; MIC [21]: 0.2 µg/mL (≈ 0.463 µM); MIC [22]: 0.2 µg/mL (≈ 0.463 µM); MIC [23]: 0.05 µg/mL (≈ 0.116 µM); Ratio [24]: 0.2
Nc1c(F)c(N2CCNCC2)c(F)c2c1c(=O)c(C(=O)O)cn2C1CC1	0.5 (≈ 1.37 µM)	0.013 (≈ 0.0357 µM)	0.013 (≈ 0.0357 µM)	0.8	0.2	0.022	0.044	0.025 (≈ 0.0686 µM)	68	27	31	23	0.025 (≈ 0.0686 µM)	0.05 (≈ 0.137 µM)	0.05 (≈ 0.137 µM)	0.05 (≈ 0.137 µM)	0.05 (≈ 0.137 µM)	0.013 (≈ 0.0357 µM)	0.1 (≈ 0.274 µM)	
